According to ChEMBL document CHEMBL1156077, “Piperazinyl-glutamate-pyrimidines as potent P2Y12 antagonists for inhibition of platelet aggregation” (Bioorg Med Chem Lett, 2009):

Tests used:
[1] = target: T1, P2Y purinoceptor 12 (Homo sapiens, UniProt Q9H244); assay: Binding affinity at human recombinant P2Y12 receptor expressed in CHO cells by radioligand binding assay; format: cell-based
Summary of the method: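 Washed membranes from CHO cells transfected with synthetic human P2Y12 gene. Compounds as 7-point threefold dilutions, triplicate, 1 h at room temperature. Nonspecific binding defined with 300 nM 2-MeSADP. Filtered, washed with ice-cold Tris pH 7.4. Single-site fit; IC50 converted to Ki by Cheng–Prusoff, geometric mean of n≥2.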

[2] = target: T1, P2Y purinoceptor 12; assay: Ratio of compound IC50 to AZD-6140 IC50 for P2Y12 receptor in human platelet rich plasma assessed as inhibition of ADP-induced platelet aggregation by light transmission aggregometry
Summary of the method: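 Human platelet-rich plasma was pre-incubated 5 min at 37 °C with compound across seven concentrations (10 down to 0.156). Aggregation was started with ADP (20, final) and followed by light transmission at 626 nm for 15 min at 37 °C. Duplicate concentration-response data were read at the 15-min end-point. IC50 was divided by the IC50 of AZD-6140 run on the same plate.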

[3] = target: T1, P2Y purinoceptor 12; assay: Ratio of compound IC50 to thienopyrimidine IC50 for P2Y12 receptor in human platelet rich plasma assessed as inhibition of ADP-induced platelet aggregation by light transmission aggregometry
Summary of the method: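 Human platelet-rich plasma was pre-incubated 5 min at 37 °C with compound across seven concentrations (10 down to 0.156). Aggregation was started with ADP (20, final) and followed by light transmission at 626 nm for 15 min at 37 °C. Duplicate concentration-response data were read at the 15-min end-point. IC50 was divided by the IC50 of the thienopyrimidine reference run on the same plate.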

[4] = Selectivity for human P2Y12 receptor over P2Y1
[5] = Selectivity for human P2Y12 receptor over P2Y13

T1 sequence (Q9H244 whole entry): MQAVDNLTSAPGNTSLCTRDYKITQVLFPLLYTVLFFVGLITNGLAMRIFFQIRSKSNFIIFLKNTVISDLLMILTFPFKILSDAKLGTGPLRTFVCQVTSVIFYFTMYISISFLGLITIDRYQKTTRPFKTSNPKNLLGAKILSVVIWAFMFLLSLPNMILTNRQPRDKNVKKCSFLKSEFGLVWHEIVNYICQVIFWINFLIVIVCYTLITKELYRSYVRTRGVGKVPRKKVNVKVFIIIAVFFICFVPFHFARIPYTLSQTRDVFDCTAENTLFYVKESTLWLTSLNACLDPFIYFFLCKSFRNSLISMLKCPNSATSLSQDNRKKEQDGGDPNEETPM

Structure (SMILES): CCCCCOC(=O)N1CCN(C(=O)[C@H](CCC(=O)O)NC(=O)c2cc(N3CCC(C(=O)N4CCC4)CC3)nc(-c3ccccc3)n2)CC1
- Ki [1]: 0.83 nM
- Ratio IC50 [2]: 0.3
- Ratio IC50 [3]: 0.04
- fold change (FC) [4]: > 340
- fold change (FC) [5]: > 340

Structure (SMILES): CCCCCOC(=O)N1CCN(C(=O)[C@H](CCC(=O)O)NC(=O)c2nc(-c3ccccc3)cc(N3CCC(C(=O)N(CC)CC)CC3)n2)CC1
- Ki [1]: 3.6 nM
- Ratio IC50 [2]: 1.5
- Ratio IC50 [3]: 0.4
- fold change (FC) [4]: > 340
- fold change (FC) [5]: > 340

Structure (SMILES): CCCCCOC(=O)N1CCN(C(=O)[C@H](CCC(=O)O)NC(=O)c2cc(N3CC(OCC)C3)nc(-c3ccccc3)n2)CC1
- Ki [1]: 1.2 nM
- Ratio IC50 [2]: 3.4
- Ratio IC50 [3]: 1
- fold change (FC) [4]: > 340
- fold change (FC) [5]: > 340

Structure (SMILES): CCCCCOC(=O)N1CCN(C(=O)[C@H](CCC(=O)O)NC(=O)c2cc(N3CCC(CCN)CC3)nc(-c3ccccc3)n2)CC1
- Ki [1]: 2.7 nM
- Ratio IC50 [2]: 0.4
- Ratio IC50 [3]: 0.1
- fold change (FC) [4]: > 340
- fold change (FC) [5]: > 340

Structure (SMILES): CCCCCOC(=O)N1CCN(C(=O)[C@H](CCC(=O)O)NC(=O)c2cc(NC3CCN(C(C)C)CC3)nc(-c3ccccc3)n2)CC1
- Ki [1]: 9.4 nM
- Ratio IC50 [2]: 3.5
- Ratio IC50 [3]: 0.9
- fold change (FC) [4]: > 340
- fold change (FC) [5]: > 340

Structure (SMILES): CCCCCOC(=O)N1CCN(C(=O)[C@H](CCC(=O)O)NC(=O)c2cc(NCCCN(C)C)nc(-c3ccccc3)n2)CC1
- Ki [1]: 4.8 nM
- Ratio IC50 [2]: 1.7
- Ratio IC50 [3]: 0.6
- fold change (FC) [4]: > 340
- fold change (FC) [5]: > 340

Structure (SMILES): CCCCOC(=O)N1CCN(C(=O)[C@H](CCC(=O)O)NC(=O)c2cc(OC3CCN(C(C)C)CC3)nc(-c3ccccc3)n2)CC1
- Ki [1]: 19 nM
- Ratio IC50 [2]: 2.8
- Ratio IC50 [3]: 0.8
- fold change (FC) [4]: > 340
- fold change (FC) [5]: > 340

Structure (SMILES): CCCCCOC(=O)N1CCN(C(=O)[C@H](CCC(=O)O)NC(=O)c2cc(N3CCC(CCOC)CC3)nc(-c3ccccc3)n2)CC1
- Ki [1]: 10.2 nM
- Ratio IC50 [2]: 5.4
- Ratio IC50 [3]: 1.3
- fold change (FC) [4]: > 340
- fold change (FC) [5]: > 340

Structure (SMILES): CCCCOC(=O)N1CCN(C(=O)[C@H](CCC(=O)O)NC(=O)c2cc(N3CCC(C(=O)N(CC)CC)CC3)nc(-c3ccccc3)n2)CC1
- Ki [1]: 0.79 nM
- Ratio IC50 [2]: 0.6
- Ratio IC50 [3]: 0.1
- fold change (FC) [4]: > 340
- fold change (FC) [5]: > 340

Structure (SMILES): CCCCCOC(=O)N1CCN(C(=O)[C@H](CCC(=O)O)NC(=O)c2cc(N3CCN(CC(=O)N4CCCC4)CC3)nc(-c3ccccc3)n2)CC1
- Ki [1]: 2.1 nM
- Ratio IC50 [2]: 1.5
- Ratio IC50 [3]: 0.2
- fold change (FC) [4]: > 340
- fold change (FC) [5]: > 340

Structure (SMILES): CCCCCOC(=O)N1CCN(C(=O)[C@H](CCC(=O)O)NC(=O)c2nc(-c3ccccc3)cc(N3CCC(N4CCOCC4)CC3)n2)CC1
- Ki [1]: 5.9 nM
- Ratio IC50 [2]: 3.9
- Ratio IC50 [3]: 0.8
- fold change (FC) [4]: > 340
- fold change (FC) [5]: > 340

Structure (SMILES): CCCCCOC(=O)N1CCN(C(=O)[C@H](CCC(=O)O)NC(=O)c2nc(OCC3CCNCC3)cc(-c3ccccc3)n2)CC1
- Ki [1]: 31 nM
- Ratio IC50 [2]: 8.5
- Ratio IC50 [3]: 1.7
- fold change (FC) [4]: > 340
- fold change (FC) [5]: > 340

Structure (SMILES): CCCCOC(=O)N1CCN(C(=O)[C@H](CCC(=O)O)NC(=O)c2cc(N3CCC(C(=O)N(C)C)CC3)nc(-c3ccccc3)n2)CC1
- Ki [1]: 1.3 nM
- Ratio IC50 [2]: 1.1
- Ratio IC50 [3]: 0.2
- fold change (FC) [4]: > 340
- fold change (FC) [5]: > 340

Structure (SMILES): CCCCOC(=O)N1CCN(C(=O)[C@H](CCC(=O)O)NC(=O)c2cc(N3CCC(CCOC)CC3)nc(-c3ccccc3)n2)CC1
- Ki [1]: 2 nM
- Ratio IC50 [2]: 2.1
- Ratio IC50 [3]: 0.5
- fold change (FC) [4]: > 340
- fold change (FC) [5]: > 340

Structure (SMILES): CCCCCOC(=O)N1CCN(C(=O)[C@H](CCC(=O)O)NC(=O)c2cc(N3CCC(CN4CCCC4=O)CC3)nc(-c3ccccc3)n2)CC1
- Ki [1]: 0.99 nM
- Ratio IC50 [2]: 2
- Ratio IC50 [3]: 0.4
- fold change (FC) [4]: > 340
- fold change (FC) [5]: > 340

Structure (SMILES): CCCCOC(=O)N1CCN(C(=O)[C@H](CCC(=O)O)NC(=O)c2cc(OCC3CCCO3)nc(-c3ccccc3)n2)CC1 (stereo not given in full)
- Ki [1]: 55 nM
- Ratio IC50 [2]: 3.8
- Ratio IC50 [3]: 1.4
- fold change (FC) [4]: > 340
- fold change (FC) [5]: > 340

Structure (SMILES): CCCCCOC(=O)N1CCN(C(=O)[C@H](CCC(=O)O)NC(=O)c2nc(OCCCN3CCOCC3)cc(-c3ccccc3)n2)CC1
- Ki [1]: 11 nM
- Ratio IC50 [2]: 6.6
- Ratio IC50 [3]: 1.2
- fold change (FC) [4]: > 340
- fold change (FC) [5]: > 340

Structure (SMILES): CCCCCOC(=O)N1CCN(C(=O)[C@H](CCC(=O)O)NC(=O)c2nc(-c3ccccc3)cc(N3CCC(C(=O)N4CCCC4)CC3)n2)CC1
- Ki [1]: 3.6 nM
- Ratio IC50 [2]: 1.8
- Ratio IC50 [3]: 0.5
- fold change (FC) [4]: > 340
- fold change (FC) [5]: > 340

Structure (SMILES): CCCCCOC(=O)N1CCN(C(=O)[C@H](CCC(=O)O)NC(=O)c2cc(N3CC(O)C3)nc(-c3ccccc3)n2)CC1
- Ki [1]: 2.5 nM
- Ratio IC50 [2]: 4.6
- Ratio IC50 [3]: 0.8
- fold change (FC) [4]: > 340
- fold change (FC) [5]: > 340

Structure (SMILES): CCCCCOC(=O)N1CCN(C(=O)[C@H](CCC(=O)O)NC(=O)c2cc(N3CCC(OCCOC)CC3)nc(-c3ccccc3)n2)CC1
- Ki [1]: 5.3 nM
- Ratio IC50 [2]: 0.8
- Ratio IC50 [3]: 0.2
- fold change (FC) [4]: > 340
- fold change (FC) [5]: > 340

Structure (SMILES): CCCCCOC(=O)N1CCN(C(=O)[C@H](CCC(=O)O)NC(=O)c2cc(N3CCC(OC)CC3)nc(-c3ccccc3)n2)CC1
- Ki [1]: 5 nM
- Ratio IC50 [2]: 1.6
- Ratio IC50 [3]: 0.5
- fold change (FC) [4]: > 340
- fold change (FC) [5]: > 340

Structure (SMILES): CCCCCOC(=O)N1CCN(C(=O)[C@H](CCC(=O)O)NC(=O)c2nc(-c3ccccc3)cc(N3CCN(C)CC3)n2)CC1
- Ki [1]: 11 nM
- Ratio IC50 [2]: 8.1
- Ratio IC50 [3]: 1.8
- fold change (FC) [4]: > 340
- fold change (FC) [5]: > 340

Structure (SMILES): CCCCCOC(=O)N1CCN(C(=O)[C@H](CCC(=O)O)NC(=O)c2cc(OCC3CCN(C)CC3)nc(-c3ccccc3)n2)CC1
- Ki [1]: 5.7 nM
- Ratio IC50 [2]: 3.7
- Ratio IC50 [3]: 0.5
- fold change (FC) [4]: > 340
- fold change (FC) [5]: > 340

Structure (SMILES): CCCCOC(=O)N1CCN(C(=O)[C@H](CCC(=O)O)NC(=O)c2cc(OCC3CCNCC3)nc(-c3ccccc3)n2)CC1
- Ki [1]: 16 nM
- Ratio IC50 [2]: 1
- Ratio IC50 [3]: 0.3
- fold change (FC) [4]: > 340
- fold change (FC) [5]: > 340

Structure (SMILES): CCCCCOC(=O)N1CCN(C(=O)[C@H](CCC(=O)O)NC(=O)c2nc(-c3ccccc3)cc(N3CCC(CNCC)CC3)n2)CC1
- Ki [1]: 11 nM
- Ratio IC50 [2]: 1.6
- Ratio IC50 [3]: 0.4
- fold change (FC) [4]: > 340
- fold change (FC) [5]: > 340

Structure (SMILES): CCCCCOC(=O)N1CCN(C(=O)[C@H](CCC(=O)O)NC(=O)c2cc(N3CCC(CCN4CCCC4)CC3)nc(-c3ccccc3)n2)CC1
- Ki [1]: 2.1 nM
- Ratio IC50 [2]: 0.5
- Ratio IC50 [3]: 0.1
- fold change (FC) [4]: > 340
- fold change (FC) [5]: > 340

Structure (SMILES): CCCCCOC(=O)N1CCN(C(=O)[C@H](CCC(=O)O)NC(=O)c2cc(OCCN(CC)CC)nc(-c3ccccc3)n2)CC1
- Ki [1]: 27 nM
- Ratio IC50 [2]: 17
- Ratio IC50 [3]: 2.4
- fold change (FC) [4]: > 340
- fold change (FC) [5]: > 340
